Experiment [1] has as its target T1, Adenosine receptor A3 (Homo sapiens, UniProt P0DMS8).
T1 sequence (P0DMS8 whole entry): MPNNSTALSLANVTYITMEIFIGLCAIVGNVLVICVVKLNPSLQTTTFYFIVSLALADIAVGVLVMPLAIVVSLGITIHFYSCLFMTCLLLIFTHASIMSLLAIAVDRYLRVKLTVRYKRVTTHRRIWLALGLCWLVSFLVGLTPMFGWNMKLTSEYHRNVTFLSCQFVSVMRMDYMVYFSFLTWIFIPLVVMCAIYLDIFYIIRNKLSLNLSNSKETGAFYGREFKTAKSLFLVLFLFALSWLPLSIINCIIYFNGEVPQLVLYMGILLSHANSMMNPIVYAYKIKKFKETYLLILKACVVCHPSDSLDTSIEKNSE
Briefly: Antagonist activity at human cloned adenosine A3 receptor expressed in CHO cells assessed as inhibition of […] after 15 mins. Type of experiment: functional, cell-based. The gist of the method: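 CHO cells stably expressing hA3 plated and grown 48 h. Preincubated 15 min at 37 °C with Ro20-1724 (20 μM) and adenosine deaminase (1 U/mL). Compound (1 nM to 10 μM) given for 15 min at 37 °C, then 100 nM NECA. Reversal of NECA-induced cAMP inhibition measured by [3H]cAMP competitive protein binding assay. IC50 from sigmoid nonlinear regression, means ± SEM of three experiments.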

The target of experiment [2] is T2, Adenosine receptor A1 (Homo sapiens) (UniProt P30542).
T2 sequence (whole entry): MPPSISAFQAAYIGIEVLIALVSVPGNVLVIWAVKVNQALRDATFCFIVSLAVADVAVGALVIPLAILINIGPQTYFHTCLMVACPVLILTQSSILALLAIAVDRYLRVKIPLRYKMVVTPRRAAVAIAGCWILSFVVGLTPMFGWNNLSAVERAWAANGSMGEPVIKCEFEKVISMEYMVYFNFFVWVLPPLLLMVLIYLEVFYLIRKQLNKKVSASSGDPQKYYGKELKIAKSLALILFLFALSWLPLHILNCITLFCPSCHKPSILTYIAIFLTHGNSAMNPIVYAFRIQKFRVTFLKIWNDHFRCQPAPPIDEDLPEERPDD
The experiment is described as follows: Displacement of [3H]DPCPX from human cloned adenosine A1 receptor expressed in CHO cells at 10 uM. The class given is cell-based. The gist of the method: (§1)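 Radioligand displacement in CHO membranes stably expressing hA1 ([3H]DPCPX, Kd 3 nM) or hA2A ([3H]NECA, Kd 30 nM). Percent inhibition of specific binding at 10 μM. Full curves used five concentrations in triplicate, with IC50 converted to Ki by Cheng-Prusoff.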

The target in experiment [3] is Adenosine receptor A2a (Homo sapiens) (UniProt P29274). The experiment is described as follows: Displacement of [3H]NECA from human cloned adenosine A2A receptor expressed in CHO cells at 10 uM. The class given is cell-based. The essentials:
as §1

Experiment [4] concerns the target T1, Adenosine receptor A3. The experiment is described as follows: Displacement of [125I]AB-MECA from human cloned adenosine A3 receptor expressed in CHO cells. The class given is cell-based. The gist of the method: (§2)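 Membranes from CHO cells stably expressing hA3 AR, labelled with [125I]AB-MECA (Kd 1.4 nM). IC50 from nonlinear regression using five displacer concentrations, each in triplicate. Ki calculated by Cheng-Prusoff, mean ± SEM of four assays. Single-point data are percent inhibition of specific binding at 1 μM.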
(In general: Loss of bound radioactivity is the signal in a displacement assay; it reports binding, not function.)

Experiment [5] addresses T3, Adenosine receptor A2b (Homo sapiens) (UniProt P29275).
T3 sequence (whole entry): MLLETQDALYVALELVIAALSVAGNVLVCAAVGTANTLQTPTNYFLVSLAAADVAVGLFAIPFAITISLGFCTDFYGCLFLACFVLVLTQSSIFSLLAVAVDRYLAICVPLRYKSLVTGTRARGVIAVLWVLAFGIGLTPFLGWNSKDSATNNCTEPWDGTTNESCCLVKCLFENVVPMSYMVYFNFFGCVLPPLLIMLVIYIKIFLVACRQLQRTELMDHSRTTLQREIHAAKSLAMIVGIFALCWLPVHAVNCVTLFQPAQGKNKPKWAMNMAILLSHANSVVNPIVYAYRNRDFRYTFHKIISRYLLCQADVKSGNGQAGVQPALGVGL
The experiment is described as follows: Antagonist activity at human cloned adenosine A2B receptor expressed in CHO cells assessed as inhibition of NECA-induced cAMP accumulation at 1 nM to 10 uM after 15 mins. The class given is functional, cell-based. The gist of the method:
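Stably transfected CHO cells (~60000) plated and grown 48 h. Preincubated 15 min at 37 °C in DMEM containing Ro20-1724 (20 μM) and adenosine deaminase (1 U/mL). Compound (1 nM to 10 μM) added for 15 min at 37 °C, then 100 nM NECA. Reaction stopped with 0.4 N HCl and lysate neutralised with KOH. cAMP measured by competitive binding to beef adrenal binding protein with [3H]cAMP (2 nM) for 150 min at 4 °C, then filtration. Read-out is percent inhibition of NECA-stimulated cAMP.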
In general terms: cAMP levels reflect the balance of adenylyl cyclase and phosphodiesterase activity.

In experiment [6] the target is T4, Adenosine receptor A3 (Homo sapiens) (UniProt P0DMS8).
T4 sequence (whole entry): T1 sequence (P0DMS8 whole entry)
Briefly: Displacement of [125I]AB-MECA from human cloned adenosine A3 receptor expressed in CHO cells at 1 uM. The class given is cell-based. The essentials: as §2

Experiment [7] is described as follows: Displacement of [3H]CGS21680 from adenosine A2A receptor in bovine brain membranes. The class given is cell membranes, Bos taurus.
For experiment [8], the target named is Adenosine receptors; A1 & A3 (Homo sapiens) (UniProt P30542+P0DMS8). The experiment is described as follows: Selectivity ratio of Ki for human cloned adenosine A1 receptor to Ki for human cloned adenosine A3 receptor. The essentials: (§3)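 Ki values from radioligand displacement at hA1 ([3H]DPCPX, Kd 3 nM), hA2A ([3H]NECA, Kd 30 nM) and hA3 ([125I]AB-MECA, Kd 1.4 nM) in CHO membranes. Five displacer concentrations in triplicate, Cheng-Prusoff conversion, means of four assays. Ratio taken as A1 or A2A Ki over A3 Ki.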

The species named for another experiment is Homo sapiens. The experiment is described as follows: Selectivity ratio of Ki for human cloned adenosine A2A receptor to Ki for human cloned adenosine A3 receptor. The gist of the method: as §3

Sequence of Adenosine receptor A2a (Homo sapiens) (P29274 whole entry): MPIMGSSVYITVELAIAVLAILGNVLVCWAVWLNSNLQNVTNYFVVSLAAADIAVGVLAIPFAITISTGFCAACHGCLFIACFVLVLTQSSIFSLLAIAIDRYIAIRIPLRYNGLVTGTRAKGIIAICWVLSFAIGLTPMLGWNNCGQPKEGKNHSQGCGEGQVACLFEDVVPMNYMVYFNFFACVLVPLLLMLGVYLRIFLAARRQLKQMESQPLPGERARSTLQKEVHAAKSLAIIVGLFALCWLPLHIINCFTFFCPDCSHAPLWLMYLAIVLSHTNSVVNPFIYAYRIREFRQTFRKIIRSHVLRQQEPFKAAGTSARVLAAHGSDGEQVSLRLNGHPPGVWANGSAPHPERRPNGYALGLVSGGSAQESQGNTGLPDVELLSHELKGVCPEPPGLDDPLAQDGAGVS

The term IC50 denotes the concentration at which inhibition is half-maximal. As a reminder, the inhibition is the change of the read-out against control, counted positive when it falls. By Ki is commonly meant a dissociation constant, usually derived from enzyme kinetics or from competition with a known ligand. The low end stands for a stronger hold on the target, the high end for a looser hold on the target. As to `COc1cccc(NC(=O)Nc2nn(-c3ccccc3)c(=O)c3ccccc23)c1`, the IC50 on Adenosine receptor A3 [1] stood at 18 nM. Further, the inhibition in experiment [2] is 45%; in experiment [3], 28%; in experiment [5], 57%. Also, at Adenosine receptor A3 [4], the Ki is 9.75 nM.

For `Cc1ccc(NC(=O)Nc2nn(-c3ccccc3)c(=O)c3ccccc23)cc1`, the inhibition in experiment [6] was found to be 45%; in [2], 29%; in experiment [3] it was 0%.

With `O=C(Nc1ccccc1)Nc1nn(-c2ccccc2)c(=O)c2ccccc12`, the inhibition turned out to be 44% in experiment [2] and 42% in experiment [3]. Moreover, the affinity on Adenosine receptor A3 [4], expressed as Ki, was 178 nM.

Consider `O=C(Nc1nn(-c2ccccc2)c(=O)c2ccccc12)c1ccccc1`, for which the results for the inhibition in experiment [2] and in [3] were 44% and 35%, respectively. Moreover, on Adenosine receptor A3 [4], the Ki turned out to be 1100 nM.

As to `COc1ccc(NC(=O)Nc2nn(-c3ccccc3)c(=O)c3ccccc23)cc1`, at Adenosine receptor A3 [1], the IC50 was found to be 28 nM. For the same compound, the inhibition in [2] came out at 4%; in experiment [3] it was 51%; in experiment [5] it was 0%. This compound also displayed a Ki on Adenosine receptor A3 [4] of 60.6 nM.

With `Nc1nc2ccccc2n2c(=O)n(-c3ccccc3)nc12`, at Adenosine receptor A3 [4], the Ki amounted to 490 nM. This counts as sub-micromolar.

For the compound `O=C(NCc1ccccc1)Nc1nn(-c2ccccc2)c(=O)c2ccccc12`, the IC50 on Adenosine receptor A3 [1] stood at 1.15 nM. For the same compound, the inhibition in experiment [2] was determined as 20%; in experiment [3], 23%; in [5], 34%. Further, at Adenosine receptor A3 [4], the Ki stood at 29.6 nM.

As to `O=C(Nc1nn(-c2ccccc2)c(=O)c2ccccc12)c1ccco1`, the inhibition in experiment [6] stood at 8%; in experiment [2], 23%; in [3] it was 41%.

On to `COc1ccccc1NC(=O)Nc1nn(-c2ccccc2)c(=O)c2ccccc12`, for which the IC50 at Adenosine receptor A3 [1] came to 17 nM. Also, the inhibition amounted to 0% in [2], 17% in experiment [3] and 16% in experiment [5]. This compound yielded a Ki at Adenosine receptor A3 [4] of 8.9 nM.

As for `O=C(Nc1ccccc1)Nc1nc2ccccc2n2c(=O)n(-c3ccccc3)nc12`, the Ki in experiment [7] came to 2300 nM.

Consider `COc1ccc(OC)c(NC(=O)Nc2nn(-c3ccccc3)c(=O)c3ccccc23)c1`, for which the IC50 at Adenosine receptor A3 [1] came to 8.25 nM. In addition, the figures for the inhibition in experiment [2], in experiment [3] and in [5] were 0%, 19% and 0%, respectively. The Ki on Adenosine receptor A3 [4] is 0.776 nM. Also, the Ratio Ki (in experiment [8]; in the experiment filed under Homo sapiens) was 10000 in each case.

As to `COc1ccccc1CNC(=O)Nc1nn(-c2ccccc2)c(=O)c2ccccc12`, the inhibition in experiment [2] and in [3] was 28% in each case. In addition, affinity on Adenosine receptor A3 [4] was put at a Ki of 274 nM.

As to `Cc1ccccc1NC(=O)Nc1nn(-c2ccccc2)c(=O)c2ccccc12`, the values for the inhibition in experiment [6], in experiment [2] and in [3] were 22%, 20% and 28%, respectively.

Take `CC(=O)N(C(C)=O)c1nn(-c2ccccc2)c(=O)c2ccccc12`: the inhibition in experiment [6] is 0%; in experiment [2], 47%; in experiment [3], 10%.

Regarding `COc1ccc(C(=O)Nc2nn(-c3ccccc3)c(=O)c3ccccc23)cc1`, the figures for the inhibition in [6], in experiment [2] and in experiment [3] were 10%, 0% and 17%, respectively.

On to `CC(=O)Nc1nn(-c2ccccc2)c(=O)c2ccccc12`, for which the figures for the inhibition in [6], in experiment [2] and in experiment [3] were 0%, 52% and 14%, respectively.

As to `Nc1nn(-c2ccccc2)c(=O)c2ccccc12`, the inhibition in experiment [6] amounted to 8%; in experiment [2] it was 24%; in [3], 45%.

`O=C(Nc1nn(-c2ccccc2)c(=O)c2ccccc12)c1ccc(Cl)cc1`: the inhibition in [6] was 17%; in experiment [2], 26%; in experiment [3] it was 17%.

As for `O=C(Cc1ccccc1)Nc1nn(-c2ccccc2)c(=O)c2ccccc12`, the inhibition is 28% in [6], 23% in [2] and 4% in [3].

`O=C(Nc1ccccc1Cl)Nc1nn(-c2ccccc2)c(=O)c2ccccc12`: the figures for the inhibition in experiment [6], in experiment [2] and in experiment [3] were 49%, 0% and 3%, respectively.

Turning to `O=C(Nc1ccc(Cl)cc1)Nc1nn(-c2ccccc2)c(=O)c2ccccc12`, the figures for the inhibition in experiment [6], in experiment [2] and in experiment [3] were 13%, 10% and 9%, respectively.

With `COc1ccc(NC(=O)Nc2nn(-c3ccccc3)c(=O)c3ccccc23)c(OC)c1`, the figures for the inhibition in experiment [6], in experiment [2] and in [3] were 33%, 29% and 33%, respectively.

The record behind these values is ChEMBL document CHEMBL1764987, “The identification of the 2-phenylphthalazin-1(2H)-one scaffold as a new decorable core skeleton for the design of potent and selective human A3 adenosine receptor antagonists” (J Med Chem, 2011).
